Results as given in ChEMBL document CHEMBL2021842, “COMPARE analysis of the toxicity of an iminoquinone derivative of the imidazo[5,4-f]benzimidazoles with NAD(P)H:quinone oxidoreductase 1 (NQO1) activity and computational docking of quinones as NQO1 substrates” (Bioorg Med Chem, 2012).

Legend:
HeLa = test: Cytotoxicity against human HeLa cells assessed as reduction in mean cell viability after 72 hrs by MTT assay; type: functional, cell-based
Outline: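 HeLa-CCL-2 cells in DMEM with 10% heat-inactivated FBS, 2 mM L-glutamine and nonessential amino acids. Plated at 1000 cells/well with 24 h adherence. Treated in ethanol (1% final) for 72 h at 37 °C under 5% CO₂, with ethanol controls. Absorbance of DMSO-dissolved formazan at 550 nm, 690 nm reference. IC₅₀ by nonlinear regression of percent viability.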

[1] = Cytotoxicity against human GM00637 cells assessed as reduction in mean cell viability after 72 hrs by MTT assay; type: cell-based; details: GM00637, 72 h
Outline: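 SV40-transformed normal skin fibroblasts (GM00637) in MEM Eagle–Earle BSS with 15% heat-inactivated FBS, 2 mM L-glutamine, 2× amino acids and vitamins. Seeded at 10,000 cells/well and left 24 h to adhere. Ethanol-delivered compound (1% final) for 72 h at 37 °C, 5% CO₂. MTT formazan in DMSO read at 550/690 nm. Viability relative to vehicle; IC₅₀ by nonlinear regression.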

DU-145 = test: Cytotoxicity against human DU145 cells assessed as reduction in mean cell viability after 72 hrs by MTT assay; type: functional, cell-based; details: DU-145, 72 h
Outline: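 DU-145 prostate cells in RPMI-1640 with 10% heat-inactivated FBS, penicillin–streptomycin and 2 mM L-glutamine. Seeded at 2000 cells/well and left 24 h to adhere. Compound added in ethanol (1% final) for 72 h at 37 °C, 5% CO₂, with ethanol-only controls. Formazan dissolved in DMSO and read at 550 nm (690 nm reference). IC₅₀ derived by nonlinear regression of viability versus vehicle.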

Row | SMILES | IC50 (HeLa) [nM] | IC50 [1] [nM] | IC50 (DU-145) [nM]
1 | O=C1c2nc3n(c2C(=O)c2nc4n(c21)CCCCC4)CCCCC3 | 1780 | > 5000 | 4460
2 | CO[C@@]12[C@H](COC(N)=O)C3=C(C(=O)C(C)=C(N)C3=O)N1C[C@@H]1N[C@@H]12 [MITOMYCIN] | – | 460 | –
3 | CCCCn1cnc2c1C(=O)c1nc3n(c1C2=O)CCCC3 | 1280 | 2120 | 1350
4 | O=C1c2nc3n(c2C(=O)c2c1nc1n2CCCC1)CCCC3 | 3330 | > 5000 | 1730
